# Sampled rows, rich in hits. Any-hit rate of the full collection: about 12%.
# Lmaj promast: Leishmania major promastigote growth inhibition, primary screen; Leishmania major promastigotes, resazurin fluorescence viability; inhibition, % at 10 µM; actives 9% (n = 200,000); AID 1063, 2008;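 note: promastigotes grown with compound for 44 hours at 28 °C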
# PKD1 inh: inhibitors of human PKD1 kinase, biochemical, fluorescence polarization | inhibition, % (concentration not given with the values) | Serine/threonine-protein kinase D1 (Homo sapiens), Q15139 | actives 0.056% (n = 200,000) | PKD1 kinase fluorescence polarization assay
# Wee1 stabilizer: Wee1 degradation inhibitors, primary screen, cell-based, HeLa, Wee1K328M-luciferase, luminescence; reporter increase, % at 5 µM; HeLa Luc-Wee1K328M stability; 100% = proteasome inhibitor MG132 effect; actives 1.2% (n = 220,000); AID 1321, 2008;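 active = activation above the mean of all tested compounds plus 3 SD, set per screening run, cut at about 8.8% in these data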;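 note: cells exposed to compound for 20 h before luminescence read; 0% = DMSO alone and 100% = MG132 at 30 µM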
# Target sequence (P30291 whole entry K328M): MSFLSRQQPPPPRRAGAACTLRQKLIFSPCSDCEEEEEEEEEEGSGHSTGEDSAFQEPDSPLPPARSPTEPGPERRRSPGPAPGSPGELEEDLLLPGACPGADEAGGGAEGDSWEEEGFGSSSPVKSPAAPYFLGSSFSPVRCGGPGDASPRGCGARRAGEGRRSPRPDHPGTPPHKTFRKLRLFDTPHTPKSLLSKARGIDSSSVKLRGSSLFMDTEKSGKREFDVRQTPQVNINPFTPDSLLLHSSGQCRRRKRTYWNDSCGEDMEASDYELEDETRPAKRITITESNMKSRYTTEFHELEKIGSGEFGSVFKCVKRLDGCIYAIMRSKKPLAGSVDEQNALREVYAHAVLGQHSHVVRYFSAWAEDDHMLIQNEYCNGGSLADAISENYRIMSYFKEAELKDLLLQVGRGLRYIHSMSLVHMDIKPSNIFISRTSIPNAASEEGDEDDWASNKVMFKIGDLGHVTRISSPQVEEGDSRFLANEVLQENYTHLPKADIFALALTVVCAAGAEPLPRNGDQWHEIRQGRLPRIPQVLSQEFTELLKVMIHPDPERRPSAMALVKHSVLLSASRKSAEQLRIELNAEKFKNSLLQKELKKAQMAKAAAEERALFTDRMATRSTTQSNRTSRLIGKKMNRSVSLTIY
# Rad51 HR inh: human RAD51 strand exchange inhibitors, primary screen, biochemical, fluorescence. DNA repair protein RAD51 homolog 1 (Homo sapiens), Q06609. hRad51 DNA strand exchange, fluorescence dequenching. inhibition, % at 10 µM. actives 0.085% (n = 200,000);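 active = inhibition above 40% at the single screening dose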;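 note: 0% = DMSO control wells and 100% = blanks with heterologous ssDNA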
#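 Test system: preformed human Rad51 ssDNA filaments; also added: Donor/quencher-labelled 47-bp dsDNA substrate; doses: 10 µM final, single point; times: 37 °C 15-min filament assembly, 30-min compound preincubation, 15-min exchange; detection: FRET fluorescence dequenching, excitation 485 nm, emission 520 nm; read-out basis: Fluorescence-based percent inhibition, control- and blank-normalised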
# Arbovirus inh: antivirals against arbovirus infection, primary screen, cell-based, full library, 10K replicate subset; arbovirus infection cell-based antiviral screen; inhibition, % at 10 µM; AID 1251, 2008; actives 0.37% (n = 200,000); in the data active = inhibition above about 30%
# CHOP inh: inhibitors of CHOP promoter induction, primary screen, cell-based, unfolded protein response, luciferase reporter; CHO-K1 CHOP-promoter luciferase, tunicamycin-induced, 15-18 h; inhibition, % at 10 µM; actives 3.8% (n = 220,000); AID 2732, 2010;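 active = compounds that reduced the stress-induced luciferase reporter signal by more than about 70% of percent inhibition, limit read from the data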;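 note: 0% = tunicamycin plus vehicle and 100% = wells without tunicamycin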
# * hit, by the source's call; . = not tested or not shown; ! = a repeat was not active. Cut-off read from the data, not from the text of the source, unless noted: active = inhibition above about 50%; inactive = the rest.
SMILES,Lmaj promast,PKD1 inh,Wee1 stabilizer,Rad51 HR inh,Arbovirus inh,CHOP inh
Cc1nnn(-c2nonc2N)c1C(=O)NNC(=O)c1ccc(Cl)c(Cl)c1,5,-6,5,-5,0,6
N=c1n(CCO)c2ccccc2n1Cc1ccc(Cl)cc1,9,-23,0,15,-13,5
Cc1ccc(Cn2c(NS(=O)(=O)c3ccccc3)nc3ccccc32)cc1,11,14,0,2,2,56
c1ccc(COC(CN2CCCCCC2)CN2CCCCCC2)cc1,.,.,-1,.,.,-6
O=C(CSc1nnc(COc2ccccc2Cl)o1)NC(=O)NCc1ccco1,.,.,0,.,.,10
O=C(c1cc(N2C(=O)C3C4CCC(C4)C3C2=O)ccc1Cl)N1CCN(c2ccccc2F)CC1 (stereo not drawn),75*,-7,-2,-5,-3,41
[Li+],.,.,.,.,.,31
CCOc1cccc(C(=O)NC(c2ccccc2)C(C)C)c1 (stereo not drawn),57*,-5,5,12,0,27
CCCCC(=O)Nc1cc(Cl)ccc1C(=O)O,-5,2,2,-4,9,-7
CSCSC1=C(C#N)C(c2ccc(Cl)cc2)C(C(C)=O)=C(C)N1 (stereo not drawn),65*,-10,-2,-4,-16,18
CCN(CC)CCNc1ncnc2c1sc1nc(N3CCOCC3)c3c(c12)CC(C)(C)SC3,100*,-5,0,7,-31,22
COc1ccc(OC)c(C2=C[N+](=O)C(C)(C)C(C)(C)N2[O-])c1,-10,-1,2,-5,1,16
COc1cc(C=O)c(Br)cc1OCC(=O)NCCc1ccccc1,4,-11,-1,-12,-7,7
O=C(CC1(c2ccc(Cl)cc2)C2CC3CC(C2)CC1C3)NCCO (stereo not drawn),-1,3,3,.,-14,37
O=C(/C=C/c1ccc(O)c(O)c1)c1ccc(S(=O)(=O)N2CCCCCC2)cc1,95*,2,1,-11,-32,10
O=C(NCc1ccco1)/C(=C/c1ccc(C(F)(F)F)cc1)c1nc2ccccc2[nH]1,84*,-10,2,-2,0,89*
CCC(Cc1ccccc1)NC(=O)C1=C(C)C(=O)OC12CCC(C)CC2 (stereo not drawn),7,-3,1,10,1,5
O=C(Oc1c(Cl)cc(Cl)c2cccnc12)c1cccs1,17,7,-1,-10,-12,62
CC1=C(C(=O)N2CCN(c3cc(C)ccc3C)CC2)C2(CCC(C)CC2)OC1=O (stereo not drawn),-2,-10,1,4,2,43
CC(=O)Sc1nc(-c2ccccc2)[nH]c1S(=O)(=O)c1ccc(C)cc1,-7,5,0,24,-8,-16
CCOC(=O)c1c(CN2CCCCC2)n(C)c2cc(Br)c(O)cc12,39,-4,-2,2,9,44
CCC(=O)NC(=S)NNC(=O)c1ccc(O)cc1,-7,4,7,.,-1,7
CC(=O)Nc1ccc(Nc2ccc(S(=O)(=O)C(F)(F)F)cc2[N+](=O)[O-])cc1,56*,9,7,-2,11,44
COc1cc(OC)c(-c2nc3ccccc3s2)cc1OC,19,-2,1,0,-18,72*
COc1ccc(-c2cn(-c3ccccc3)c3[n+]2CCS3)cc1,85*!,-4,11*!,0,12,2
SMILES,Lmaj promast,PKD1 inh,Wee1 stabilizer,Rad51 HR inh,Arbovirus inh,CHOP inh
O=C(/C=C/c1cccs1)Nc1cccc(NC(=O)/C=C/c2cccs2)n1,55*,6,1,-15,-2,-32
OCCn1c(-c2ccc(F)cc2)csc1=Nc1ccccc1,2,-2,0,12,-3,55
CCOc1cccc(-c2nc(C(N)=O)c3[nH]c(=O)n(-c4cccc(Cl)c4)c3n2)c1O,-8,3,1,3,14,95*
CCCn1c(=N)n(CC(=O)C(C)(C)C)c2ccccc21,81*,-11,-2,-3,-3,14
CCC(NC(=O)c1ccc([N+](=O)[O-])cc1[N+](=O)[O-])c1ccccc1 (stereo not drawn),92*,-4,-3,3,-2,35
CCN(CC)CCOC(=O)c1cccc(OC)c1,-5,-12,3,3,0,1
O=C(CN1CCN(Cc2ccccc2)CC1)Nc1cccc(S(=O)(=O)N2CCCCCC2)c1,79*,-3,1,10,-3,23
COc1ccc(C(=O)NNC(=O)CN2CCC(n3nnc4cc(F)ccc43)CC2)cc1,50*,-12,-2,-5,12,43
CCn1cc(CNC(=S)Nc2cccc3ccccc23)cn1,23,-13,9.3*,-9,6,-13
CC(C)(C)OC(=O)C(Cc1ccc(OC(C)(C)C)cc1)NC(=O)CNC(=O)CNC(=O)OCc1ccccc1 (stereo not drawn),32,0,0,-28,-9,-1
C/C(=N\NC(=O)Cn1nc(C)cc1C)c1ccc([N+](=O)[O-])cc1,.,.,0,-8,.,8
Cc1ccc(Cl)cc1N1CCN(CC(=O)Nc2ccc(CN3CCCCC3)cc2)CC1,98*,2,-2,-4,-37,38
COc1ccc(C(=O)C(/C=N/O)=N/Nc2ccc(F)cc2)cc1,5,0,0,18,6,6
Cc1ccccc1C(=O)NC1CC2CCC(C1)N2Cc1ccccc1 (stereo not drawn),86*,-8,0,15,2,1
Cc1ccc(NC(=S)NCCCN2CCOCC2)cc1,78*,-10,0,9,11,30
CC1CCN(CCCNC(=O)c2cc3sccc3n2C)CC1,92*,-15,-2,0,11,5
O=C(CSc1nnc(-c2ccc(Br)cc2)n1CCc1ccccc1)NC1CCS(=O)(=O)C1 (stereo not drawn),4,-6,1,-10,-6,0
N#CC(=C(\N)Sc1ccccc1N)/C(C#N)=C(/N)Sc1ccccc1N,.,.,.,.,.,-11
CCN(CC)C(=O)CCSc1nnc(-c2ccco2)o1,-5,0,2,.,-6,-21
c1ccc(CSc2ccc(-c3cccnc3)nn2)nc1,-6,-1,-3,-4,30*,1

# Screens as filed in PubChem BioAssay.
